Laboratory results from ChEMBL document CHEMBL4814052, “Isatin-derived azoles as new potential antimicrobial agents: Design, synthesis and biological evaluation” (2021).
Converted amounts (≈) assume the structure as drawn. The source made the active and inactive calls. The calls are words filed in the database; no cut-off is given here.

Columns and labels:
Candida tropicalis [1] = assay: Antifungal activity against Candida tropicalis; type: functional
Staphylococcus aureus [2] = assay: Antibacterial activity against Staphylococcus aureus ATCC 25923 by broth microdilution method; type: functional
Staphylococcus aureus [3] = assay: Antibacterial activity against Staphylococcus aureus by broth microdilution method; type: functional
Escherichia coli [4] = assay: Antibacterial activity against Escherichia coli ATCC 25922 by broth microdilution method; type: functional
Staphylococcus aureus [5] = assay: Antibacterial activity against methicillin resistant Staphylococcus aureus by broth microdilution method; type: functional
Escherichia coli [6] = assay: Antibacterial activity against Escherichia coli by broth microdilution method; type: functional
Klebsiella pneumoniae = assay: Antibacterial activity against Klebsiella pneumonia by broth microdilution method; type: functional
Enterococcus faecalis [7] = assay: Antibacterial activity against Enterococcus faecalis by broth microdilution method; type: functional
Acinetobacter baumannii = assay: Antibacterial activity against Acinetobacter baumannii by broth microdilution method; type: functional
Escherichia coli [8] = assay: Antibacterial activity against Escherichia coli ATCC 25922 measured after 6 passages by broth microdilution method; type: functional, organism-based
Pseudomonas aeruginosa [9] = assay: Antibacterial activity against Pseudomonas aeruginosa ATCC 27853 by broth microdilution method; type: functional
Pseudomonas aeruginosa [10] = assay: Antibacterial activity against Pseudomonas aeruginosa by broth microdilution method; type: functional
Staphylococcus aureus [11] = assay: Antibacterial activity against Staphylococcus aureus ATCC 29213 by broth microdilution method; type: functional
Escherichia coli [12] = assay: Potency index, ratio of MIC of norfloxacin to MIC of compound for antibacterial activity against Escherichia coli ATCC 25922 by broth microdilution method; type: functional
Calf thymus DNA [13] = assay: Binding affinity to calf thymus DNA assessed as hyperchromic effect by UV-Vis spectroscopy; type: nucleic-acid assay; settings: Bos taurus
Outline: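 UV-Vis absorbance of the compound–DNA mixture is compared with the summed absorbances of free DNA and free compound. Hyperchromism is read as higher absorbance of the mixture than that sum.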

Calf thymus DNA [14] = assay: Binding affinity to calf thymus DNA assessed as reduction in neutral red-DNA complex formation by competitive binding assay; type: nucleic-acid assay; settings: Bos taurus
Escherichia coli [15] = assay: Antibacterial activity against Escherichia coli ATCC 25922 measured after 10 passages by broth microdilution method; type: functional, organism-based
Candida tropicalis [16] = assay: Fungicidal activity against Candida tropicalis by broth microdilution method; type: functional, organism-based
Enterococcus faecalis [17] = assay: Bactericidal activity against Enterococcus faecalis by broth microdilution method; type: functional, organism-based
Candida parapsilosis = assay: Fungicidal activity against Candida parapsilosis ATCC 22019 assessed as […] by broth microdilution method

Compound	MIC (Staphylococcus aureus [2]) [µg/mL]	MIC (Staphylococcus aureus [3]) [µg/mL]	MIC (Escherichia coli [4]) [µg/mL]	MIC (Staphylococcus aureus [5]) [µg/mL]	MIC (Escherichia coli [6]) [µg/mL]	MIC (Klebsiella pneumoniae) [µg/mL]	MIC (Enterococcus faecalis [7]) [µg/mL]	MIC (Acinetobacter baumannii) [µg/mL]	MIC (Pseudomonas aeruginosa [9]) [µg/mL]	MIC (Pseudomonas aeruginosa [10]) [µg/mL]	MIC (Staphylococcus aureus [11]) [µg/mL]	also measured
OC(Cn1cncn1)(Cn1cncn1)c1ccc(F)cc1F	–	–	–	–	–	–	–	–	–	–	–	Activity (Candida tropicalis [1]): Active
CCn1cc(C(=O)O)c(=O)c2cc(F)c(N3CCNCC3)cc21 [NORFLOXACIN]	1 (≈ 3.13 µM)	1 (≈ 3.13 µM)	8 (≈ 25.1 µM)	8 (≈ 25.1 µM)	16 (≈ 50.1 µM)	4 (≈ 12.5 µM)	4 (≈ 12.5 µM)	8 (≈ 25.1 µM)	2 (≈ 6.26 µM)	2 (≈ 6.26 µM)	2 (≈ 6.26 µM)	Activity (Escherichia coli [8]): inactive
O=C(CC1(O)C(=O)N(CCn2cncn2)c2ccccc21)c1ccc(Cl)cc1 (stereo unspecified)	256 (≈ 645 µM)	128 (≈ 323 µM)	512 (≈ 1290 µM)	128 (≈ 323 µM)	128 (≈ 323 µM)	256 (≈ 645 µM)	256 (≈ 645 µM)	64 (≈ 161 µM)	128 (≈ 323 µM)	512 (≈ 1290 µM)	128 (≈ 323 µM)	–
O=C(CC1(O)C(=O)N(CCn2cncn2)c2ccccc21)c1ccccc1 (stereo unspecified)	256 (≈ 706 µM)	128 (≈ 353 µM)	512 (≈ 1410 µM)	128 (≈ 353 µM)	256 (≈ 706 µM)	256 (≈ 706 µM)	256 (≈ 706 µM)	64 (≈ 177 µM)	512 (≈ 1410 µM)	512 (≈ 1410 µM)	256 (≈ 706 µM)	–
O=C(/C=C1\C(=O)N(CCn2cncn2)c2ccccc21)c1ccc(Cl)cc1	128 (≈ 338 µM)	512 (≈ 1350 µM)	64 (≈ 169 µM)	32 (≈ 84.5 µM)	512 (≈ 1350 µM)	128 (≈ 338 µM)	32 (≈ 84.5 µM)	> 512	512 (≈ 1350 µM)	512 (≈ 1350 µM)	64 (≈ 169 µM)	–
O=C(CC1(O)C(=O)N(CCn2cncn2)c2ccccc21)c1ccc(O)cc1 (stereo unspecified)	256 (≈ 677 µM)	256 (≈ 677 µM)	256 (≈ 677 µM)	256 (≈ 677 µM)	256 (≈ 677 µM)	256 (≈ 677 µM)	256 (≈ 677 µM)	512 (≈ 1350 µM)	256 (≈ 677 µM)	256 (≈ 677 µM)	256 (≈ 677 µM)	–
O=C1C(=O)N(CCn2nnc3ccccc32)c2ccccc21	256 (≈ 876 µM)	256 (≈ 876 µM)	128 (≈ 438 µM)	128 (≈ 438 µM)	128 (≈ 438 µM)	256 (≈ 876 µM)	512 (≈ 1750 µM)	128 (≈ 438 µM)	256 (≈ 876 µM)	256 (≈ 876 µM)	256 (≈ 876 µM)	–
O=C(/C=C1\C(=O)N(CCn2cncn2)c2ccccc21)c1ccc(O)cc1	128 (≈ 355 µM)	128 (≈ 355 µM)	256 (≈ 710 µM)	256 (≈ 710 µM)	128 (≈ 355 µM)	256 (≈ 710 µM)	128 (≈ 355 µM)	64 (≈ 178 µM)	256 (≈ 710 µM)	256 (≈ 710 µM)	32 (≈ 88.8 µM)	–
Cc1ncc([N+](=O)[O-])n1CCN1C(=O)C(=O)c2ccccc21	256 (≈ 853 µM)	128 (≈ 426 µM)	128 (≈ 426 µM)	128 (≈ 426 µM)	128 (≈ 426 µM)	64 (≈ 213 µM)	128 (≈ 426 µM)	128 (≈ 426 µM)	256 (≈ 853 µM)	64 (≈ 213 µM)	128 (≈ 426 µM)	–
CCCc1nccn1CCN1C(=O)C(=O)c2ccccc21	256 (≈ 904 µM)	64 (≈ 226 µM)	64 (≈ 226 µM)	128 (≈ 452 µM)	64 (≈ 226 µM)	128 (≈ 452 µM)	128 (≈ 452 µM)	32 (≈ 113 µM)	256 (≈ 904 µM)	128 (≈ 452 µM)	16 (≈ 56.5 µM)	–
O=C1C(=O)N(CCn2cnc3ccccc32)c2ccccc21	256 (≈ 879 µM)	64 (≈ 220 µM)	256 (≈ 879 µM)	256 (≈ 879 µM)	256 (≈ 879 µM)	128 (≈ 439 µM)	256 (≈ 879 µM)	128 (≈ 439 µM)	256 (≈ 879 µM)	512 (≈ 1760 µM)	256 (≈ 879 µM)	–
Cc1ccc(C(=O)/C=C2\C(=O)N(CCn3cncn3)c3ccccc32)cc1	8 (≈ 22.3 µM)	64 (≈ 179 µM)	256 (≈ 714 µM)	128 (≈ 357 µM)	64 (≈ 179 µM)	256 (≈ 714 µM)	256 (≈ 714 µM)	32 (≈ 89.3 µM)	512 (≈ 1430 µM)	128 (≈ 357 µM)	256 (≈ 714 µM)	–
CC(=O)/C=C1\C(=O)N(CCn2cncn2)c2ccccc21	128 (≈ 453 µM)	64 (≈ 227 µM)	1 (≈ 3.54 µM)	128 (≈ 453 µM)	64 (≈ 227 µM)	32 (≈ 113 µM)	32 (≈ 113 µM)	64 (≈ 227 µM)	32 (≈ 113 µM)	32 (≈ 113 µM)	64 (≈ 227 µM)	Ratio (Escherichia coli [12]): 8; MIC (Candida tropicalis [1]): 8 µg/mL (≈ 28.3 µM); Activity (Calf thymus DNA [13]): Active; Activity (Calf thymus DNA [14]): Active; Activity (Escherichia coli [15]): Active; Activity (Candida tropicalis [16]): inactive; Activity (Enterococcus faecalis [17]): inactive; Ratio (Candida parapsilosis): 4
O=C1C(O)c2ccccc2N1CCn1cncn1 (stereo unspecified)	64 (≈ 262 µM)	128 (≈ 524 µM)	256 (≈ 1050 µM)	128 (≈ 524 µM)	128 (≈ 524 µM)	128 (≈ 524 µM)	128 (≈ 524 µM)	64 (≈ 262 µM)	128 (≈ 524 µM)	256 (≈ 1050 µM)	64 (≈ 262 µM)	–
O=C1C(=O)N(CCn2cncn2)c2ccccc21	128 (≈ 528 µM)	128 (≈ 528 µM)	8 (≈ 33 µM)	256 (≈ 1060 µM)	32 (≈ 132 µM)	128 (≈ 528 µM)	128 (≈ 528 µM)	128 (≈ 528 µM)	64 (≈ 264 µM)	128 (≈ 528 µM)	32 (≈ 132 µM)	–
O=C1C(=O)N(CCn2cnc([N+](=O)[O-])c2)c2ccccc21	64 (≈ 224 µM)	128 (≈ 447 µM)	64 (≈ 224 µM)	256 (≈ 894 µM)	128 (≈ 447 µM)	64 (≈ 224 µM)	128 (≈ 447 µM)	32 (≈ 112 µM)	256 (≈ 894 µM)	64 (≈ 224 µM)	32 (≈ 112 µM)	–
O=C(/C=C1\C(=O)N(CCn2cncn2)c2ccccc21)c1ccccc1	128 (≈ 372 µM)	128 (≈ 372 µM)	8 (≈ 23.2 µM)	256 (≈ 743 µM)	64 (≈ 186 µM)	64 (≈ 186 µM)	128 (≈ 372 µM)	128 (≈ 372 µM)	128 (≈ 372 µM)	32 (≈ 92.9 µM)	128 (≈ 372 µM)	–
Cc1ccc(C(=O)CC2(O)C(=O)N(CCn3cncn3)c3ccccc32)cc1 (stereo unspecified)	256 (≈ 680 µM)	256 (≈ 680 µM)	512 (≈ 1360 µM)	256 (≈ 680 µM)	128 (≈ 340 µM)	256 (≈ 680 µM)	128 (≈ 340 µM)	128 (≈ 340 µM)	256 (≈ 680 µM)	512 (≈ 1360 µM)	128 (≈ 340 µM)	–
O=C1C(=O)N(CCn2ccnn2)c2ccccc21	256 (≈ 1060 µM)	32 (≈ 132 µM)	128 (≈ 528 µM)	256 (≈ 1060 µM)	256 (≈ 1060 µM)	256 (≈ 1060 µM)	128 (≈ 528 µM)	32 (≈ 132 µM)	128 (≈ 528 µM)	128 (≈ 528 µM)	256 (≈ 1060 µM)	–
Cc1nccn1CCN1C(=O)C(=O)c2ccccc21	128 (≈ 501 µM)	128 (≈ 501 µM)	128 (≈ 501 µM)	128 (≈ 501 µM)	256 (≈ 1000 µM)	64 (≈ 251 µM)	128 (≈ 501 µM)	32 (≈ 125 µM)	128 (≈ 501 µM)	128 (≈ 501 µM)	256 (≈ 1000 µM)	–
CC(=O)CC1(O)C(=O)N(CCn2cncn2)c2ccccc21 (stereo unspecified)	256 (≈ 852 µM)	256 (≈ 852 µM)	512 (≈ 1700 µM)	256 (≈ 852 µM)	256 (≈ 852 µM)	256 (≈ 852 µM)	256 (≈ 852 µM)	256 (≈ 852 µM)	256 (≈ 852 µM)	256 (≈ 852 µM)	256 (≈ 852 µM)	–
Cc1cc2ncn(CCN3C(=O)C(=O)c4ccccc43)c2cc1C	256 (≈ 802 µM)	256 (≈ 802 µM)	256 (≈ 802 µM)	128 (≈ 401 µM)	256 (≈ 802 µM)	128 (≈ 401 µM)	256 (≈ 802 µM)	32 (≈ 100 µM)	256 (≈ 802 µM)	256 (≈ 802 µM)	128 (≈ 401 µM)	–
